Experimental data as given in ChEMBL document CHEMBL1123028, “Synthesis and biological effects of novel thiocolchicines. 3. Evaluation of N-acyldeacetylthiocolchicines, N-(alkoxycarbonyl) deacetylthiocolchicines, and O-ethyldemethylthiocolchicines. New synthesis of thiodemecolcine and antileukemic effects of 2-demethyl- and 3-demethylthiocolchicine” (J Med Chem, 1985).

What was measured:
[1] = species: Mus musculus; assay: Compound was evaluated for the antitumor activity against P388 lymphocytic leukemia in mice; T/C = (days test animal live/days control animals live x100); format: functional
How it was run: (§1)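 P388 lymphocytic leukemia implanted ip in mice, run to NCI Developmental Therapeutics Program protocols. Treatment given on a QD1 × 9 schedule. T/C = median survival time of treated animals / median survival time of untreated controls × 100. Value reported at the dose level giving the highest T/C. Activity requires duplicate tests with T/C ≥ 120%; a reproducible T/C ≥ 175% counts as significant.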

[2] = (§2) Lethal dose after the intraperitoneal injection in a group of 10 mice; format: toxicity, organism-based; conditions: mouse, in vivo, ip
How it was run: (§3)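 NIH general purpose mice (ca. 20 g) were given a single ip injection in an Emulphor EL-620 mixture. Groups of 10 were used at each of usually at least five dose levels. One set of 10 mice received the emulphor mixture alone as a control for each compound. Survivors were counted 7 days after injection, and LD50 (mg/kg) with 95% confidence interval was derived by probit analysis.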

[3] = species: Mus musculus; assay: MED(minimum effective dose) against P388 lymphocytic leukemia in mice; this dose produced T/C greater than the threshold value of 125; format: functional; parameters: unit: mg/kg
How it was run: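 P388 leukemia implanted ip in mice, treated on a QD1 × 9 schedule under NCI Developmental Therapeutics Program protocols. Minimum effective dose (mg/kg) taken as the lowest dose giving T/C, as survival of treated versus control animals × 100, above the threshold of 125.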

[4] = species: Mus musculus; assay: Antitumor activity against P388 lymphocytic leukemia in mice; format: functional; how it was run: as §1
[5] = system: Mus musculus; assay: as §2; format: toxicity, organism-based; conditions: in vivo, ip; how it was run: as §3
[6] = species: Mus musculus; assay: Compound was evaluated for the antitumor activity against P388 lymphocytic leukemia in mice; format: functional; how it was run: as §1
[7] = species: Mus musculus; assay: Compound was evaluated for the antitumor activity against P388 lymphocytic leukemia in mice; T/C = days test animal live/days control animals live x100; format: functional; how it was run: as §1
[8] = species: Mus musculus; assay: Compound was evaluated for the antitumor activity against P388 lymphocytic leukemia in mice;T/C=days test animal live/days control animals live x100); format: functional; how it was run: as §1

## CCCCOC(=O)N[C@H]1CCc2cc(OC)c(OC)c(OC)c2-c2ccc(SC)c(=O)cc21
[1]
  T/C: 142
[2]
  LD50: 81 mg/kg
[3]
  MED: <3
[4]
  Dose: 3 mg/kg

## CN[C@H]1CCc2cc(OC)c(OC)c(OC)c2-c2ccc(SC)c(=O)cc21
[1]
  T/C: 131
[5]
  Binding: > 100 mg/kg
[3]
  MED: 50
[4]
  Dose: 100 mg/kg

## COc1cc2c(c(OC)c1OC)-c1ccc(SC)c(=O)cc1[C@@H](NC(=O)Oc1ccccc1)CC2
[2]
  LD50: > 50 mg/kg
[3]
  MED: 2.5
[6]
  T/C: 164
[4]
  Dose: 5 mg/kg

## CCOC(=O)N[C@H]1CCc2cc(OC)c(OC)c(OC)c2-c2ccc(SC)c(=O)cc21
[3]
  MED: 0.38
[7]
  T/C: 172
[4]
  Dose: 1.5 mg/kg

## C=COC(=O)N[C@H]1CCc2cc(OC)c(OC)c(OC)c2-c2ccc(SC)c(=O)cc21
[1]
  T/C: 152
[2]
  LD50: 87.5 mg/kg
[3]
  MED: 1.5
[4]
  Dose: 3 mg/kg

## COc1cc2c(c(OC)c1O)-c1ccc(SC)c(=O)cc1[C@@H](NC(C)=O)CC2
[2]
  LD50: 68.1 mg/kg
[3]
  MED: 2.5
[6]
  T/C: 148
[4]
  Dose: 10 mg/kg

## CCOCC(=O)N[C@H]1CCc2cc(OC)c(OC)c(OC)c2-c2ccc(SC)c(=O)cc21
[2]
  LD50: 5.1 mg/kg
[3]
  MED: 0.38
[8]
  T/C: 229
[4]
  Dose: 1.5 mg/kg

## COc1c(O)cc2c(c1OC)-c1ccc(SC)c(=O)cc1[C@@H](NC(C)=O)CC2
[3]
  MED: 1.25
[6]
  T/C: 194
[4]
  Dose: 5 mg/kg

## COc1cc2c(c(OC)c1OC)-c1ccc(SC)c(=O)cc1[C@@H](N(C)C(=O)C(F)(F)F)CC2
[1]
  T/C: 145
[2]
  LD50: 18.6 mg/kg
[3]
  MED: 5
[4]
  Dose: 10 mg/kg

## COc1cc2c(c(OC)c1OC)-c1ccc(SC)c(=O)cc1[C@@H](NC=O)CC2
[2]
  LD50: 58.2 mg/kg
[3]
  MED: <0.75
[6]
  T/C: 171
[4]
  Dose: 0.75 mg/kg

## COc1cc2c(c(OC)c1OC)-c1ccc(SC)c(=O)cc1[C@@H](NC(=O)c1ccccc1)CC2
[1]
  T/C: 155
[2]
  LD50: 40 mg/kg
[3]
  MED: <2.5
[4]
  Dose: 2.5 mg/kg

## COc1cc2c(c(OC)c1OC)-c1ccc(SC)c(=O)cc1[C@@H](NC(=O)C(F)(F)F)CC2
[2]
  LD50: 0.9 mg/kg
[3]
  MED: 0.32
[6]
  T/C: 148
[4]
  Dose: 0.62 mg/kg

## CCCC(=O)N[C@H]1CCc2cc(OC)c(OC)c(OC)c2-c2ccc(SC)c(=O)cc21
[3]
  MED: 0.19
[6]
  T/C: 231
[4]
  Dose: 1.5 mg/kg

## COc1cc2c(c(OC)c1OC)-c1ccc(OC)c(=O)cc1[C@@H](NC(C)=O)CC2 [COLCHICINE]
[3]
  MED: 0.06
[6]
  T/C: 245
[4]
  Dose: 0.5 mg/kg

## COc1cc2c(c(OC)c1OC)-c1ccc(SC)c(=O)cc1[C@@H](NC(C)=O)CC2 [THIOCOLCHICINE]
[3]
  MED: 0.05
[6]
  T/C: 193
[4]
  Dose: 0.18 mg/kg
